Four compounds from publication PMC3270411 (Chemistry & biology, 2012) can be followed below.

For orientation: IC50 means the midpoint of a concentration-inhibition curve. A low value points to greater potency in that assay. What is called Kd is the concentration at which binding is half-saturated. A low value points to higher affinity.

Molecules are shown by their SMILES.

One test deals with JNK. The test can be described thus: pulse-chase ATP-biotin binding kinetics assay in A375 cells. Format: cell-based. The settings on record: same pulse-chase protocol. Summed up:
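A375 cells treated with 1 μM test compound for 1–5 h, then washed three times in PBS. Lysed in NP-40/CHAPS buffer for 30 min at 4°C, cleared, and gel-filtered into HEPES kinase buffer (about 5–15 mg/ml protein). Lysate labelled with 5 μM ATP-biotin probe for 1 h, reduced with DTT, alkylated with iodoacetamide, and pulled down on streptavidin for 2 h. Read-out: SDS-PAGE and JNK immunoblot.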

Test [1] deals with c-Jun phosphorylation in HeLa and A375 cells. Description: cellular c-Jun phosphorylation, statements for both assay formats. The note with it: relative to JNK-IN-5. Format: cell-based.
For the next test, the target named is p38a (Homo sapiens, UniProt Q16539). Description: KiNativ cellular kinase profiling. Format: cell-based. The note with it: A375 cells, 1 μM, 3 hours.
The target in a further test is PIK3C3 (Homo sapiens, UniProt Q8NEB9). Description: KiNativ cellular kinase profiling. Format: cell-based. The note with it: A375 cells, 1 μM, 3 hours, PIK3C3, labeling site ATP.
In the next test the target is T1, PIP4K2C (Homo sapiens, UniProt Q8TBX8).
T1 sequence (Q8TBX8 1-421): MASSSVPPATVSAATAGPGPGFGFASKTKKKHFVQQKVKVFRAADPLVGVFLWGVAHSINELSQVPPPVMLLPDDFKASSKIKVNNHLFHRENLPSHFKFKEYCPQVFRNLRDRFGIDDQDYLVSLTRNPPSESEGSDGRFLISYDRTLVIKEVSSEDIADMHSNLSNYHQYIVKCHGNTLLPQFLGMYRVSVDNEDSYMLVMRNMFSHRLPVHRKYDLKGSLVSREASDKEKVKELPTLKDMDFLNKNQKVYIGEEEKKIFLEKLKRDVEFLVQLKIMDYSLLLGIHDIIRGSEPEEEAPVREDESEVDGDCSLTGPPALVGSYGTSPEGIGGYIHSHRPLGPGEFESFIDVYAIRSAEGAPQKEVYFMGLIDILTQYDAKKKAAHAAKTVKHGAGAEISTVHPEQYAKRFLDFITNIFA
The test can be described thus: KiNativ cellular kinase profiling. The note with it: A375 cells, 1 μM, 3 hours, labeling site ATP. The class given is cell-based.

The next test addresses DNAPK (Homo sapiens, UniProt P78527). Description: KiNativ cellular kinase profiling. The class given is cell-based. The settings on record: A375 cells, 1 μM, 3 hours, labeling site ATP.
Test [2] concerns panel of 442 distinct kinases. The test can be described thus: KINOMEscan kinase-binding panel.
The target of test [3] is T2, IRAK1 (Homo sapiens, UniProt P51617). The test can be described thus: follow-up IC50 determination after enzymatic panel. Format: biochemical.
Another test deals with ERK8 (Homo sapiens, UniProt Q8TD08). The test can be described thus: follow-up IC50 determination after enzymatic panel. Format: biochemical.
A further test addresses NUAK1 (Homo sapiens, UniProt O60285). Description: follow-up IC50 determination after enzymatic panel. The class given is biochemical.
Test [4] deals with potential additional kinase targets. The test can be described thus: follow-up biochemical and binding assays on potent binding targets. The settings on record: enzymatic assay or dissociation constant follow-up.
Another test has as its target JNK3 (Homo sapiens, UniProt P53779). Description: intact protein mass spectrometry of inhibitor-labeled JNK3. The note with it: incubation with JNK3, electrospray mass spectrometry. The class given is binding.
Test [5] concerns the target T2, IRAK1. Description: enzymatic kinase assay on potential off-target. Format: biochemical. The note with it: IC50 (nM) (enzymatic) IRAK1.
The target of a further test is KIT(L576P) (Homo sapiens, UniProt P10721, L576P). The test can be described thus: KinomeScan dissociation constant. The class given is binding.
The next test concerns the target MET(M250T) (Homo sapiens, UniProt P08581, M1250T). Description: enzymatic kinase assay on potential off-target. The class given is biochemical.
The next test addresses KIT(V559D,T670I) (Homo sapiens, UniProt P10721, T670I/V559D). The test can be described thus: KinomeScan dissociation constant. Format: binding.

DNAPK, sequence (P78527 whole entry): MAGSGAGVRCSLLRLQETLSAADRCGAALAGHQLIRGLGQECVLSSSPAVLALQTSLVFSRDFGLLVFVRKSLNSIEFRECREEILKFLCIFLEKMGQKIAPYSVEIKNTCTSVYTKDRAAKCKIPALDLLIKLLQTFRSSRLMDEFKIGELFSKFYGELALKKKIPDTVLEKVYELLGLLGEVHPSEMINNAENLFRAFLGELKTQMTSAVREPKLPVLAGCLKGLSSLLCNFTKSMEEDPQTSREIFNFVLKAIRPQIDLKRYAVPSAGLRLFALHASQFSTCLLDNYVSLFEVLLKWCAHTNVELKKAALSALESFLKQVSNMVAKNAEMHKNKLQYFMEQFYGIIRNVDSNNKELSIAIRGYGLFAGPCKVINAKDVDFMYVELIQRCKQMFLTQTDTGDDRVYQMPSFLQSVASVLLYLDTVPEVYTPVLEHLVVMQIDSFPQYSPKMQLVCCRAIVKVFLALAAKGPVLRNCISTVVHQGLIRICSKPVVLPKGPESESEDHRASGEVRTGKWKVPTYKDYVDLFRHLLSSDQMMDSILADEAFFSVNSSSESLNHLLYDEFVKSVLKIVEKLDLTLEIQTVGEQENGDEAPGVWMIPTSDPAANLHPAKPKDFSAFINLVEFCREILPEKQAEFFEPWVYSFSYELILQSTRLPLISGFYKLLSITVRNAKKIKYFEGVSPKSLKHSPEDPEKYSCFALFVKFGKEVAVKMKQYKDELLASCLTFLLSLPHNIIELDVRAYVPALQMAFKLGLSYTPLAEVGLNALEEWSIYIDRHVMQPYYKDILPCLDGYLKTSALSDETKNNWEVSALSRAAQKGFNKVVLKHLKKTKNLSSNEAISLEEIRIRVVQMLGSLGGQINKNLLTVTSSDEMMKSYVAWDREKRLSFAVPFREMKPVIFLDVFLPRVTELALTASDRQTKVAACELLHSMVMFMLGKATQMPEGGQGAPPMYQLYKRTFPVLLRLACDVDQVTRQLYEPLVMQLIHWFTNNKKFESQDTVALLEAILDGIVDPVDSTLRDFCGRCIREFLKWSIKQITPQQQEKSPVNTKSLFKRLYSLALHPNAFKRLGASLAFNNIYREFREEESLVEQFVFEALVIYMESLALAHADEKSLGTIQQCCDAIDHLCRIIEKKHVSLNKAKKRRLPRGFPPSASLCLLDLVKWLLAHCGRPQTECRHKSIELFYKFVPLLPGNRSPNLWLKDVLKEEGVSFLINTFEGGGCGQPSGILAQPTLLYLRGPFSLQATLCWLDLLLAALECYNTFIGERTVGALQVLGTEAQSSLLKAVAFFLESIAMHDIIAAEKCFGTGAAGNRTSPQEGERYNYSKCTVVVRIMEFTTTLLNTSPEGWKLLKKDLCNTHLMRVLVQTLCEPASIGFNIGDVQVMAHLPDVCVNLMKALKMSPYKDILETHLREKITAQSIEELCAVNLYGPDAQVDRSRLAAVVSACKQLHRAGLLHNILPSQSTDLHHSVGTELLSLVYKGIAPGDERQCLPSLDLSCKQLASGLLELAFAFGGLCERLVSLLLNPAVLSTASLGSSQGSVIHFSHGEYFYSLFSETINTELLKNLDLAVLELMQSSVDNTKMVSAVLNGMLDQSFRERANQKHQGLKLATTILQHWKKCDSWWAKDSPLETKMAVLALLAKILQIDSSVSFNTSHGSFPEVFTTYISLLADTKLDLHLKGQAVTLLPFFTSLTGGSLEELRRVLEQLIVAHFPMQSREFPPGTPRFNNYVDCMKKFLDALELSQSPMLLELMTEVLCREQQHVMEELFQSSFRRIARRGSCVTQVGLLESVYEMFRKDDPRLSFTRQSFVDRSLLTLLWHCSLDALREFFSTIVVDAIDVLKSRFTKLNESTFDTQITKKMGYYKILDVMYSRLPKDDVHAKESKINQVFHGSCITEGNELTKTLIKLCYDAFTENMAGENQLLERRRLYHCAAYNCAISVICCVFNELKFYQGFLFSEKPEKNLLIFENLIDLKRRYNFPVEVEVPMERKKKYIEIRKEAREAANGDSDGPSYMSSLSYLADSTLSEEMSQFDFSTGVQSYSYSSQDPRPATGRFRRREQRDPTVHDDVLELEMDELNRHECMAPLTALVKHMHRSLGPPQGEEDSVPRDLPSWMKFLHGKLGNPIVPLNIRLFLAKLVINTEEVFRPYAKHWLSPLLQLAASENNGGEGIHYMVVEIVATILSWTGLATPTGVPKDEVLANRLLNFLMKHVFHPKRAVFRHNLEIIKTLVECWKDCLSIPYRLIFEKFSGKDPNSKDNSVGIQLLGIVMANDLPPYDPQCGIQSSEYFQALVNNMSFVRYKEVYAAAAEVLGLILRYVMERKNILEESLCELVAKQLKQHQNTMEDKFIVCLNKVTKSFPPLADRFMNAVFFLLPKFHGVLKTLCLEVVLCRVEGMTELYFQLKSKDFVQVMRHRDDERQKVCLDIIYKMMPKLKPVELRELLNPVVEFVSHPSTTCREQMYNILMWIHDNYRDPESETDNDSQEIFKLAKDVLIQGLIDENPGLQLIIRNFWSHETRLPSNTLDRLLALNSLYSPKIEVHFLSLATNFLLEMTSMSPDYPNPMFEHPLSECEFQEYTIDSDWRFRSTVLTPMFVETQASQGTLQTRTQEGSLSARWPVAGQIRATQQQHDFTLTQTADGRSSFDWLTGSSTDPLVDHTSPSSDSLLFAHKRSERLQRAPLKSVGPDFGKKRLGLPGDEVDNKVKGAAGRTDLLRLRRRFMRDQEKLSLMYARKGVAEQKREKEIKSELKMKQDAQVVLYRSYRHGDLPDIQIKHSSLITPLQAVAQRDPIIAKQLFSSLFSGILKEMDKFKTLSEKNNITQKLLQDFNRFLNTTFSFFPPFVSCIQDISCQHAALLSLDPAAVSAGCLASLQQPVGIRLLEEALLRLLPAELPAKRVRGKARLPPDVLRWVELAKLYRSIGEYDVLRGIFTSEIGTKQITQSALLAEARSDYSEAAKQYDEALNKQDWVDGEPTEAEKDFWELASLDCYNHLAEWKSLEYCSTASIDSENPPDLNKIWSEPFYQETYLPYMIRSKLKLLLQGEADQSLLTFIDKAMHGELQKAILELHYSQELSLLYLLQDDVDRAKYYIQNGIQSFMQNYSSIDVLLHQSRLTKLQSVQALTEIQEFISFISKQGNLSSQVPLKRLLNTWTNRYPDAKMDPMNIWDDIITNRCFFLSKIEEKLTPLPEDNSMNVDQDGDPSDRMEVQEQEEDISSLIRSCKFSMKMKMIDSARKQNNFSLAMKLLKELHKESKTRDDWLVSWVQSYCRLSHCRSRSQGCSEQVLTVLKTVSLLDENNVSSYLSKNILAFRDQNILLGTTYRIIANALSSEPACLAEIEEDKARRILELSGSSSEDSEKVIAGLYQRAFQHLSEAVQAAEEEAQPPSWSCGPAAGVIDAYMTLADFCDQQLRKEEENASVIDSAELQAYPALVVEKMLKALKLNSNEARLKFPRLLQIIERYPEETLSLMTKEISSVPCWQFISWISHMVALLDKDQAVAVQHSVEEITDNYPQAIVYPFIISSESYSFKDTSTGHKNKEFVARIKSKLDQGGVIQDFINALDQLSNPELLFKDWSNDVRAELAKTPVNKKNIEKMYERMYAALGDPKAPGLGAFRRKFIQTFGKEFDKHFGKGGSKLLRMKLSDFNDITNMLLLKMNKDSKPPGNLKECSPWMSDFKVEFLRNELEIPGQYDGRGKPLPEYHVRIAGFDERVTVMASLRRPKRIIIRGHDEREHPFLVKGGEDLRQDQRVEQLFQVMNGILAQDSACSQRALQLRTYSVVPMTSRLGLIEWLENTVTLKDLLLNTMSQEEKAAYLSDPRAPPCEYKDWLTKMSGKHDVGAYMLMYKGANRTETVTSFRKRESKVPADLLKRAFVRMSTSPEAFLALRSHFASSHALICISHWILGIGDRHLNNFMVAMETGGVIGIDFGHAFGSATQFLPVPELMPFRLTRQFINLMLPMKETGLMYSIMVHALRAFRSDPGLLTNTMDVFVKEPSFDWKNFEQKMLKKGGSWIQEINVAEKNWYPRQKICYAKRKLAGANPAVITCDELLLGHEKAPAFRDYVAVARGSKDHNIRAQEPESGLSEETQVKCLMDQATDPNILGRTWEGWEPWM
PIK3C3, sequence (Q8NEB9 whole entry): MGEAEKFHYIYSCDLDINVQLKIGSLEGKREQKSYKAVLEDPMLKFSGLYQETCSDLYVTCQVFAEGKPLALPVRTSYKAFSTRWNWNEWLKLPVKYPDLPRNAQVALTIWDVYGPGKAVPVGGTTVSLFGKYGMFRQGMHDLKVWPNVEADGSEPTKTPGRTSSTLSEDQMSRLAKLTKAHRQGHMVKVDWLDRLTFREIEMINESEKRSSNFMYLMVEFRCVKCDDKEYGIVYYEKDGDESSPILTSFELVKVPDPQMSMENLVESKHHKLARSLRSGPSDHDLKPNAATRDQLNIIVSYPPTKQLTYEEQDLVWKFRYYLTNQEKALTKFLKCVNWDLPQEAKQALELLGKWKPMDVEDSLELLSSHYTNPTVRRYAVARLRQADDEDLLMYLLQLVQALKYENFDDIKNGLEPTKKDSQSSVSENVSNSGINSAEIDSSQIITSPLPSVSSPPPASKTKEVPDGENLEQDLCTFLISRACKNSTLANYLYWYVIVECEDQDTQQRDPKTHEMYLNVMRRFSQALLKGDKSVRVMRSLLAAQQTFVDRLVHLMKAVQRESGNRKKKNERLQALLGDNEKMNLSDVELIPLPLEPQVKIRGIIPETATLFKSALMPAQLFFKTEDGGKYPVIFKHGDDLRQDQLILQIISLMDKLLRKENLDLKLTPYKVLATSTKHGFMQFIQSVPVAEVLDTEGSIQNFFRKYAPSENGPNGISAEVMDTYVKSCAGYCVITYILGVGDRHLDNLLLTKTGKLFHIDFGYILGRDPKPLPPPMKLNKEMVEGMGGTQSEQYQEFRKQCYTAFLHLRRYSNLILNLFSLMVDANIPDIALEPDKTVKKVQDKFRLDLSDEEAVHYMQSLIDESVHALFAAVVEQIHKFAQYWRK

`CCC(=O)Nc1cccc(C(=O)Nc2ccc(Nc3nccc(-c4cccnc4)n3)cc2)c1` [JNK-IN-6]: the “protection of JNK from labeling by ATP-biotin” value in the test on JNK was “incapable of protecting JNK from labeling by ATP-biotin”. In addition, the “fold loss in potency / fold higher IC50 for cellular JNK inhibition” value in [1] is recorded as 50 fold. Besides, the “Percent inhibition of kinase labeling by ATP-biotin” value (“Percent inhibition” for short) on p38a (labeling site Lys2) is 32.6%; at p38a (labeling site Other) it was 12.4%; at PIK3C3 (first of two table lines), 26.5%; on PIK3C3 (second of two table lines), 3.1%; on PIP4K2C (first of two table lines) it was −4.7%; on PIP4K2C (second of two table lines), 35.7%. Further, the “Percent inhibition” value on DNAPK (first of two table lines) is listed as 51.1%; at DNAPK (second of two table lines), 31.7%.

Take `CN(C)C/C=C/C(=O)Nc1cccc(C(=O)Nc2ccc(Nc3nccc(-c4cccnc4)n3)cc2)c1` [JNK-IN-7]: the “number of kinases with binding inhibition of 95% or more” value in test [2] (1.0 μM) is “approximately 14 kinases”. Besides, the IC50 on IRAK1 [3] was below 200 nM; at ERK8, below 200 nM; against NUAK1 it was below 200 nM; on IRAK1 [5], around 10 nM. Besides, the “number of additional kinases with Kd or IC50 of 100 nM or less” value in [4] is reported as “eight”. The “covalent modification of JNK3 (mass spectrometry)” value on JNK3 is “addition of a single molecule of inhibitor to the protein and labeling of Cys154”. This compound also had a Kd at KIT(L576P) of 40 nM.

Turning to `Cc1cc(NC(=O)c2cccc(NC(=O)/C=C/CN(C)C)c2)ccc1Nc1nccc(-c2cccnc2)n1` [JNK-IN-8], the 50% inhibitory concentration (IC50) on MET(M250T) is above 10000 nM. The same compound registered a Kd at KIT(V559D,T670I) of 56 nM.

Consider `CN(C)C/C=C/C(=O)Nc1cccc(C(=O)Nc2ccc(Nc3nccc(/C(C#N)=C4\Nc5ccccc5S4)n3)cc2)c1` [JNK-IN-12], for which the “S (10) score (ratio number of kinases inhibited more than 90 percent)” value in test [2] (screening concentration 1 μM) amounted to 0.025. Moreover, the “Percent inhibition” value was −28% on p38a (labeling site Lys2); −13.8% on p38a (labeling site Other); 7.5% at PIK3C3 (first of two table lines); −0.5% at PIK3C3 (second of two table lines); 43.9% on PIP4K2C (first of two table lines); 42.6% at PIP4K2C (second of two table lines). The “Percent inhibition” value on DNAPK (first of two table lines) is listed as −65.4%; at DNAPK (second of two table lines) it was −80.7%.
